Measurements taken from ChEMBL document CHEMBL1145315, “Synthesis and hypoxic-cytotoxic activity of some 3-amino-1,2,4-benzotriazine-1,4-dioxide derivatives” (Bioorg Med Chem Lett, 2006).
Calls of active or inactive are those of the source. The calls are words filed in the database; no cut-off is given here.

What was measured:
MOLT-4 [1] = assay: Cytotoxicity against human Molt4 cells after 48 hrs by MTT assay; type: functional, cell-based; details: MOLT-4, 48 h
Method in brief: (§1)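 Cells were exposed in hypoxia for 48 h with tirapazamine as the reference drug. Growth was read by MTT assay and IC50 was calculated by the LOGIT method.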

HepG2 = assay: Cytotoxicity against human HepG2 cells after 48 hrs by MTT assay; type: functional, cell-based; details: HepG2, 48 h; method in brief: as §1
PC-3 = assay: Cytotoxicity against human PC3 cells after 48 hrs by MTT assay; type: functional, cell-based; details: PC-3, 48 h; method in brief: as §1
HL-60 [2] = assay: Cytotoxicity against human HL60 cells after 48 hrs by MTT assay; type: functional, cell-based; details: HL-60, 48 h; method in brief: as §1
K562 = assay: Cytotoxicity against human K562 cells after 48 hrs by MTT assay; type: functional, cell-based; details: K562, 48 h; method in brief: as §1
HL-60 [3] = assay: Cytotoxicity against human HL60 cells in hypoxia after 48 hrs; type: functional, cell-based; details: HL-60, 48 h
Method in brief: (§2)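 Cells were exposed for 48 h in either normoxia or hypoxia. IC50 was determined separately under each oxygen condition.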

MOLT-4 [4] = assay: Cytotoxicity against human Molt4 cells in normoxia after 48 hrs; type: functional, cell-based; details: MOLT-4, 48 h; method in brief: as §2
MOLT-4 [5] = assay: Induction of apoptosis in human Molt4 cells after 24 hrs at 2 uM; type: functional
Method in brief: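 Cells were cultured in complete medium under 3% O2 with 2.0 μM compound for 24 h, alongside an untreated control. Lysed nuclei were stained with propidium iodide, and DNA content was analysed by flow cytometry on 20,000 events per test, scoring the apoptotic fraction. The experiment was done three times.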

MOLT-4 [6] = assay: Ratio of cytotoxicity against human Molt4 cells in normoxia to hypoxia after 48 hrs; type: functional, cell-based; details: MOLT-4, 48 h
HL-60 [7] = assay: Cytotoxicity against human HL60 cells in normoxia after 48 hrs; type: functional, cell-based; details: HL-60, 48 h; method in brief: as §2
MOLT-4 [8] = assay: Cytotoxicity against human Molt4 cells in hypoxia after 48 hrs; type: functional, cell-based; details: MOLT-4, 48 h; method in brief: as §2
HL-60 [9] = assay: Ratio of cytotoxicity against human HL60 cells in normoxia to hypoxia after 48 hrs; type: functional, cell-based; details: HL-60, 48 h
MOLT-4 [10] = assay: Increase in p53 level in human Molt4 cells in hypoxia after 24 hrs at 2 uM; type: functional, cell-based
Method in brief: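 Cells were exposed to 2.0 μM compound for 24 h in hypoxia, and p53 protein was measured by Western blot. The experiment was repeated three times.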

MOLT-4 [11] = assay: Reduction of mitochondrial membrane potential in human Molt4 cells after 12 hrs at 2 uM; type: functional, cell-based
Method in brief: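 Cells were treated with 2.0 μM compound for 12 h in hypoxia and then stained with JC-1. Flow cytometry read depolarization as a rise in the green:red fluorescence ratio. Values are means ± SD from three separate experiments, each run in triplicate.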

SMILES	IC50 (MOLT-4 [1]) [µM]	IC50 (HepG2) [µM]	IC50 (PC-3) [µM]	IC50 (HL-60 [2]) [µM]	IC50 (K562) [µM]	IC50 (HL-60 [3]) [µM]	IC50 (MOLT-4 [4]) [µM]	Activity (MOLT-4 [5]) [%]	IC50 ratio (MOLT-4 [6])	IC50 (HL-60 [7]) [µM]	IC50 (MOLT-4 [8]) [µM]	IC50 ratio (HL-60 [9])	Activity (MOLT-4 [10])	Activity (MOLT-4 [11])
Nc1ccccc1Nc1n[n+]([O-])c2ccccc2[n+]1[O-]	2.3	17.4	16.1	8.3	10.6									
[O-][n+]1nc(N2CCOCC2)[n+]([O-])c2ccccc21	> 16.1	> 95	> 95	> 60	> 47									
[O-][n+]1nc(NC2CCCCC2)[n+]([O-])c2ccccc21	1.3	9.5	10.5	2.5	2.6									
[O-][n+]1nc(NCc2ccccc2)[n+]([O-])c2ccccc21	2.2	8.2	10.7	2.5	1.9	2.5	8.1	33	3.68	6.3	2.2	2.53	Active	Active
[O-][n+]1nc(NCCO)[n+]([O-])c2ccccc21	2.6	23.2	22.4	10.7	3.7									
[O-][n+]1nc(NC2CC2)[n+]([O-])c2ccccc21	1.9	13.3	15.9	3.6	6.6									
CCNc1n[n+]([O-])c2ccccc2[n+]1[O-]	3.3	13.5	13.3	9	4.5									
O=[N+]([O-])c1ccc(CNc2n[n+]([O-])c3ccccc3[n+]2[O-])cc1	0.8	7.7	7.4	1.4	3.1	1.4	5		6.25	6	0.8	4.29		
CCN(CC)c1n[n+]([O-])c2ccccc2[n+]1[O-]	> 17.6	> 107	> 107	> 49	> 55									
[O-][n+]1nc(Nc2ccccc2)[n+]([O-])c2ccccc21	1.4	15	17	2.9	2.4									
Nc1n[n+]([O-])c2ccccc2[n+]1[O-] [TIRAPAZAMINE]	4.6	19.1	22.3	7	5.2	7	15.8	11	3.43	16.1	4.6	2.31	Active	Active
Cc1ccc(Nc2n[n+]([O-])c3ccccc3[n+]2[O-])cc1	1.1	10.6	10.3	1.5	2.5									
C=CCNc1n[n+]([O-])c2ccccc2[n+]1[O-]	3	> 56	> 56	25.8	11.2									
CCCCCCCCNc1n[n+]([O-])c2ccccc2[n+]1[O-]	4.9	17.4	18.2	7.2	4.7									
COc1ccc(Nc2n[n+]([O-])c3ccccc3[n+]2[O-])cc1	0.6	10.1	12	0.9	2.9	0.9	5.2	45	8.67	6.8	0.6	7.56	Active	Active
[O-][n+]1nc(NCc2ccccc2Cl)[n+]([O-])c2ccccc21	2.3	9.7	10.6	5.8	2.2									
